Screens (PubChem BioAssay)
An excerpt weighted towards active compounds, which were near 3.4% of everything screened.
MEKK2 WT-MEK5 – modulators of MEK5 binding to wildtype MEKK2, primary screen, biochemical, multiplex bead flow cytometry, Alexa488-MEK5; Alexa488-MEK5 binding to MEKK2 WT; actives lie on both sides; 290,000 compounds, 1.1% hits; binding response (% of control), % at 10 µM; Mitogen-activated protein kinase kinase kinase 2 (Homo sapiens), Q9Y2U5; AID 1531, 2009; in the data active = binding response below about 67% or above about 130%
VIM-2 inhibitor – VIM-2 metallo-beta-lactamase inhibitors, primary screen, biochemical, epi-absorbance readout, Pseudomonas aeruginosa enzyme | 290,000 compounds, 0.89% hits | inhibition, % at 5.6 µM | purified VIM-2, nitrocefin hydrolysis, epi-absorbance fluorescence;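 active = inhibition above the mean of all tested compounds plus 3 SD, cutoff set per screening run, cut at about 7.5% in these data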;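 note: red hydrolysis product quenches plate fluorescence so inhibitors raise well fluorescence; 0% = enzyme with DMSO and 100% = DMSO without enzyme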
MEKK3 PB1 HTS – modulators of MEKK3-MEK5 PB1 binding, primary screen, biochemical, wildtype MEKK3, multiplex bead flow cytometry, Alexa488-MEK5; bead-based flow cytometry, Alexa488-MEK5 binding to MEKK3; actives lie on both sides; 0 = blocked by unlabeled MEK5, 100 = vehicle; Mitogen-activated protein kinase kinase kinase 3 (Homo sapiens), Q99759; 290,000 compounds, 1.4% hits; binding response (% of control), % at 10 µM; AID 1529, 2009;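 active = binding response more than 3 SD above or below the average of its plate-row segment, actives on both sides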;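 note: Alexa488 bead fluorescence after subtracting the streptavidin-only scavenger bead signal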
IMP-1 inh-1 – IMP-1 metallo-beta-lactamase inhibitors, primary screen, biochemical, epi-absorbance readout, Pseudomonas aeruginosa enzyme; metallo-beta-lactamase IMP-1 (Pseudomonas aeruginosa); purified IMP-1, nitrocefin hydrolysis, epi-absorbance fluorescence; inhibition, % at 5.6 µM; 290,000 compounds, 0.45% hits; AID 1556, 2009;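 active = inhibition above the mean plus 3 SD of all compounds in the same screening run, cut at about 4.5% in these data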;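 note: 0% = IMP-1 with DMSO and 100% = DMSO wells lacking enzyme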
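Test system: recombinant IMP-1 enzyme, purified / Medium: HEPES buffer pH 7.1 with ZnSO4 and Brij 35 / Doses: single dose, 5.6 µM / Times: 25 °C, 15 min preincubation, 25 min reaction / Detection: Epi-absorbance via hydrolysed-nitrocefin quenching of white-plate fluorescence, 480/530 nm, EDTA stop / Evaluation: percent inhibition from optical density relative to buffer-blank wells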
MEKK2mut PB1 HTS – MEK5 binding signal on mutant MEKK2 PB1, primary screen, biochemical, multiplex bead flow cytometry, Alexa488-MEK5 | Alexa488-MEK5 binding to MEKK2 mutant | percent response, % at 10 µM | 290,000 compounds, 0.35% hits | AID 1530, 2009; in the data active = percent response above about 24%, passing the limit was not always enough
IMP-1 inh-2 – IMP-1 metallo-beta-lactamase inhibitors, confirmation, selectivity assay for selective VIM-2 inhibitor project, biochemical, epi-absorbance readout, triplicate. inhibition, % at 5.6 µM. shares compounds with VIM-2 inhibitor. purified IMP-1, nitrocefin hydrolysis, epi-absorbance fluorescence. 1,300 tested, under 10 active. AID 1856, 2009; call rule not given here;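 note: 0% = enzyme with vehicle and 100% = vehicle without enzyme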
VIM-2 FRET inh – VIM-2 inhibitors in FRET format, confirmation, artefact control for selective VIM-2 inhibitor project, biochemical, epi-absorbance artifact exclusion. shares compounds with VIM-2 inhibitor. purified VIM-2, CCF2 FRET substrate hydrolysis. inhibition, % at 5.6 µM. 1,300 compounds, 23% hits. AID 1857, 2009;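 active = inhibition above the mean of all tested compounds plus 3 SD, cut at about 19% in these data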;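 note: 0% = VIM-2 plus DMSO and 100% = no enzyme wells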
TEM-1 counter – TEM-1 serine beta-lactamase inhibitors, counter-screen for VIM-2 inhibitor project, biochemical, epi-absorbance, HTS; shares compounds with VIM-2 inhibitor; Purified TEM-1, nitrocefin hydrolysis, epi-absorbance fluorescence; inhibition, % at 5.6 µM; 1,300 compounds, 3% hits; AID 1866, 2009;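 active = inhibition above that campaign's mean inhibition plus 3 SD, cut at about 0.46% in these data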;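 note: 0% = TEM-1 with DMSO and 100% = TEM-1 with 100 µM potassium clavulanate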
VIM-2 inh conf – VIM-2 metallo-beta-lactamase inhibitors, confirmation, biochemical, epi-absorbance, hits shared with IMP-1 screen | shares compounds with VIM-2 inhibitor | purified VIM-2, nitrocefin hydrolysis | 1,300 compounds, 96% hits | inhibition, % at 5.6 µM;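 active = inhibition of the VIM-2 beta-lactamase enzyme above about 11% from the earlier first-round screen, limit read from the data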;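 note: 0% = VIM-2 with DMSO and 100% = buffer wells without enzyme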
* hit, by the source's call.

What do the screens show for `Oc1ccccc1-c1n[nH]c(=S)n1Cc1ccccc1`?
MEKK2 WT-MEK5: 99; VIM-2 inhibitor: 13*; MEKK3 PB1 HTS: 98; IMP-1 inh-1: -3; MEKK2mut PB1 HTS: 1; IMP-1 inh-2: -4; VIM-2 FRET inh: 26*; TEM-1 counter: -9; VIM-2 inh conf: 15*

What do the screens show for `O=C1/C(=C\c2ccco2)SC(=S)N1c1ccc(O)cc1`?
MEKK2 WT-MEK5: 91; VIM-2 inhibitor: 4; MEKK3 PB1 HTS: 96; IMP-1 inh-1: 4; MEKK2mut PB1 HTS: -4

Results for O=c1[nH]c(SCc2n[nH]c(=S)n2-c2ccccc2)nc2sc3c(c12)CCC3 ?
MEKK2 WT-MEK5: 114; VIM-2 inhibitor: 21*; MEKK3 PB1 HTS: 108; IMP-1 inh-1: -2; MEKK2mut PB1 HTS: 5; IMP-1 inh-2: -3; VIM-2 FRET inh: 45*; TEM-1 counter: -9; VIM-2 inh conf: 29*

Results for O=C(Cc1ccccc1)Nc1ccccc1N1CCOCC1 ?
MEKK2 WT-MEK5: 96; VIM-2 inhibitor: -2; MEKK3 PB1 HTS: 94; IMP-1 inh-1: -2; MEKK2mut PB1 HTS: -4

Results for C/C(Cl)=C/Cn1c(NCCCn2ccnc2)nc2c1c(=O)[nH]c(=O)n2C ?
MEKK2 WT-MEK5: 101; VIM-2 inhibitor: 22*; MEKK3 PB1 HTS: 103; IMP-1 inh-1: -3; MEKK2mut PB1 HTS: 5; IMP-1 inh-2: -4; VIM-2 FRET inh: -6; TEM-1 counter: -4; VIM-2 inh conf: 45*

What do the screens show for `COc1cnc(-c2ccccn2)nc1N(C)c1ccccc1`?
MEKK2 WT-MEK5: 103; VIM-2 inhibitor: 37*; MEKK3 PB1 HTS: 103; IMP-1 inh-1: -5; MEKK2mut PB1 HTS: 5; IMP-1 inh-2: -4; VIM-2 FRET inh: -35; TEM-1 counter: -3; VIM-2 inh conf: 47*

Results for CN1CCN(CCNC(=O)c2cc3c(=O)n(C)c4ccccc4c3n2C)CC1 ?
MEKK2 WT-MEK5: 104; VIM-2 inhibitor: 21*; MEKK3 PB1 HTS: 101; IMP-1 inh-1: 2; MEKK2mut PB1 HTS: 4; IMP-1 inh-2: -2; VIM-2 FRET inh: 5; TEM-1 counter: -5; VIM-2 inh conf: 33*

What do the screens show for `CSCc1cc(N(C)c2ccccc2)nc(-c2ccccn2)n1`?
MEKK2 WT-MEK5: 101; VIM-2 inhibitor: 64*; MEKK3 PB1 HTS: 100; IMP-1 inh-1: -3; MEKK2mut PB1 HTS: 0; IMP-1 inh-2: -4; VIM-2 FRET inh: -56; TEM-1 counter: -7; VIM-2 inh conf: 72*

How did CC1CCN(C(=O)C2CCC(CNc3c(N4CCCCC4)c(=O)c3=O)CC2)CC1 (stereo not drawn) do in these assays?
MEKK2 WT-MEK5: 97; VIM-2 inhibitor: -1; MEKK3 PB1 HTS: 96; IMP-1 inh-1: -1; MEKK2mut PB1 HTS: 3

Results for O=C(O)c1ccccc1C(=O)Nc1cc(-c2ccccc2)[nH]n1 ?
MEKK2 WT-MEK5: 104; VIM-2 inhibitor: 0; MEKK3 PB1 HTS: 107; IMP-1 inh-1: -3; MEKK2mut PB1 HTS: 14
